Laboratory results from ChEMBL document CHEMBL1144562, “Synthesis of a new class of 2-anilino substituted nicotinyl arylsulfonylhydrazides as potential anticancer and antibacterial agents” (2007).
Values after ≈ are worked out from the molar mass of the structure shown.

Columns and labels:
SR = test: Antitumor activity against SR cells; assay type: functional; conditions: Homo sapiens
Summary of the method: (§1)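 Tested in the NCI 60-human-tumour-cell-line panel at five concentrations, in 10-fold dilutions from 10^-4 to 10^-8 M. Three parameters were taken from the dose-response data, each as log10 of the molar concentration: GI50 (50% net growth inhibition), TGI (total growth inhibition) and LC50 (50% net cell death).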

A549 = test: Antitumor activity against A549 cells; assay type: functional; conditions: Homo sapiens
[1] = Antitumor activity against MALME 3M cells; assay type: functional; conditions: Homo sapiens
M14 = test: Antitumor activity against M14 cells; assay type: functional; conditions: Homo sapiens
SK-MEL-28 = test: Antitumor activity against SK-MEL-28 cells; assay type: functional; conditions: Homo sapiens
SK-MEL-5 = test: Antitumor activity against SK-MEL-5 cells; assay type: functional; conditions: Homo sapiens; summary of the method: as §1
UACC-257 = test: Antitumor activity against UACC257 cells; assay type: functional; conditions: Homo sapiens; summary of the method: as §1
OVCAR-3 = test: Antitumor activity against OVCAR-3 cells; assay type: functional; conditions: Homo sapiens
OVCAR-4 = test: Antitumor activity against OVCAR4 cells; assay type: functional; conditions: Homo sapiens
SK-OV-3 = test: Antitumor activity against SKOV3 cells; assay type: functional; conditions: Homo sapiens; summary of the method: as §1
A498 = test: Antitumor activity against A498 cells; assay type: functional; conditions: Homo sapiens
ACHN = test: Antitumor activity against ACHN cells; assay type: functional; conditions: Homo sapiens
CAKI-1 = test: Antitumor activity against CAKI1 cells; assay type: functional; conditions: Homo sapiens
PC-3 = test: Antitumor activity against PC3 cells; assay type: functional; conditions: Homo sapiens
DU-145 = test: Antitumor activity against DU145 cells; assay type: functional; conditions: Homo sapiens
MCF7 = test: Antitumor activity against MCF7 cells; assay type: functional; conditions: Homo sapiens
MDA-MB-231 = test: Antitumor activity against MDA-MB-231 cells; assay type: functional; conditions: Homo sapiens
Hs-578T = test: Antitumor activity against HS578T cells; assay type: functional; conditions: Homo sapiens
BT-549 = test: Antitumor activity against BT549 cells; assay type: functional; conditions: Homo sapiens
T47D = test: Antitumor activity against T47D cells; assay type: functional; conditions: Homo sapiens; summary of the method: as §1
Pseudomonas aeruginosa = test: Antibacterial activity against Pseudomonas aeruginosa MTCC 424 after 18 hrs; assay type: functional; conditions: MTCC 424, 18 h
Summary of the method: (§2)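 Disc diffusion (Kirby–Bauer) on Mueller-Hinton agar inoculated with fresh bacteria at 1-5 × 10^4 cfu mL-1. Compounds were dissolved in DMF at a range of concentrations, and discs were placed in triplicate. Plates were incubated at 30 °C for 18 h. MIC was taken as the lowest concentration giving no visible bacterial growth on the plate.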

[2] = system: Staphylococcus epidermidis; test: Antibacterial activity against Staphylococcus epidermidis MTCC 435 after 18 hrs; assay type: functional; conditions: MTCC 435, 18 h; summary of the method: as §2
Vibrio = test: Antibacterial activity against Vibrio species after 18 hrs; assay type: functional; summary of the method: as §2
786-0 = test: Antitumor activity against 786-0 cells; assay type: functional; conditions: Homo sapiens
CCRF-CEM = test: Antitumor activity against CCRF-CEM cells; assay type: functional; conditions: Homo sapiens
[3] = Antitumor activity against HL60 (TB) cells; assay type: functional, HL-60(TB); conditions: Homo sapiens, HL-60
Summary of the method: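 NCI 60-cell-line in vitro screen (leukaemia subpanel). Compound tested at five 10-fold dilutions from 10^-4 to 10^-8 M. Dose-response parameters: GI50 (concentration giving 50% net growth inhibition), TGI (total growth inhibition) and LC50 (50% net cell death), each reported as log10 of molar concentration.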

MOLT-4 = test: Antitumor activity against MOLT4 cells; assay type: functional; conditions: Homo sapiens
HOP-62 = test: Antitumor activity against HOP62 cells; assay type: functional; conditions: Homo sapiens
HOP-92 = test: Antitumor activity against HOP92 cells; assay type: functional; conditions: Homo sapiens
NCI-H226 = test: Antitumor activity against NCI-H226 cells; assay type: functional; conditions: Homo sapiens
[4] = Antitumor activity against NCI-H322 cells; assay type: functional; conditions: Homo sapiens
NCI-H460 = test: Antitumor activity against NCI-H460 cells; assay type: functional; conditions: Homo sapiens
HCC 2998 = test: Antitumor activity against HCC2998 cells; assay type: functional; conditions: Homo sapiens
HCT-116 = test: Antitumor activity against HCT116 cells; assay type: functional; conditions: Homo sapiens
HT-29 = test: Antitumor activity against HT29 cells; assay type: functional; conditions: Homo sapiens
KM12 = test: Antitumor activity against KM12 cells; assay type: functional; conditions: Homo sapiens
SF-295 = test: Antitumor activity against SF295 cells; assay type: functional; conditions: Homo sapiens
SF-539 = test: Antitumor activity against SF539 cells; assay type: functional; conditions: Homo sapiens
SNB-19 = test: Antitumor activity against SNB19 cells; assay type: functional; conditions: Homo sapiens; summary of the method: as §1
U-251 = test: Antitumor activity against U251 cells; assay type: functional; conditions: Homo sapiens; summary of the method: as §1
[5] = read-out: Log LC50 (the source's name) (converted)

O=C(NNS(=O)(=O)c1ccc(F)cc1)c1cccnc1Nc1ccc(Cl)cc1Cl
GI50 (SR): 22.9 µM | LC50 (SR): > 100 µM | TGI (SR; read-out: Log TGI (converted)): 67.6 µM | GI50 (A549): 17.4 µM | LC50 (A549): 97.7 µM | TGI (A549; read-out: Log TGI (converted)): 40.7 µM | GI50 [1]: 34.7 µM | CC50 [1, 5]: > 100 µM | TGI ([1]; read-out: Log TGI (converted)): > 100 µM | GI50 (M14): 46.8 µM | LC50 (M14): > 100 µM | TGI (M14; read-out: Log TGI (converted)): > 100 µM | GI50 (SK-MEL-28): 89.1 µM | LC50 (SK-MEL-28): > 100 µM | TGI (SK-MEL-28; read-out: Log TGI (converted)): > 100 µM | GI50 (SK-MEL-5): 25.1 µM | LC50 (SK-MEL-5): > 100 µM | TGI (SK-MEL-5; read-out: Log TGI (converted)): 85.1 µM | GI50 (UACC-257): 11.7 µM | LC50 (UACC-257): > 100 µM | TGI (UACC-257; read-out: Log TGI (converted)): 52.5 µM | GI50 (OVCAR-3): 29.5 µM | CC50 (OVCAR-3; [5]): > 100 µM | TGI (OVCAR-3; read-out: Log TGI (converted)): 95.5 µM | GI50 (OVCAR-4): 38 µM | LC50 (lethal concentration, 50%) (OVCAR-4): > 100 µM | TGI (OVCAR-4; read-out: Log TGI (converted)): > 100 µM | GI50 (SK-OV-3): 38 µM | CC50 (SK-OV-3; [5]): > 100 µM | TGI (SK-OV-3; read-out: Log TGI (converted)): > 100 µM | GI50 (A498): 17.4 µM | LC50 (A498): 77.6 µM | TGI (A498; read-out: Log TGI (converted)): 36.3 µM | GI50 (ACHN): 45.7 µM | LC50 (ACHN): > 100 µM | TGI (ACHN; read-out: Log TGI (converted)): > 100 µM | GI50 (CAKI-1): 30.9 µM | LC50 (CAKI-1): > 100 µM | TGI (CAKI-1; read-out: Log TGI (converted)): > 100 µM | GI50 (PC-3): 14.8 µM | LC50 (PC-3): 69.2 µM | TGI (PC-3; read-out: Log TGI (converted)): 32.4 µM | GI50 (DU-145): 22.9 µM | LC50 (DU-145): > 100 µM | TGI (DU-145; read-out: Log TGI (converted)): 55 µM | GI50 (MCF7): 31.6 µM | LC50 (MCF7): > 100 µM | TGI (MCF7; read-out: Log TGI (converted)): > 100 µM | GI50 (MDA-MB-231): 28.8 µM | LC50 (MDA-MB-231): > 100 µM | TGI (MDA-MB-231; read-out: Log TGI (converted)): > 100 µM | GI50 (Hs-578T): 28.2 µM | CC50 (Hs-578T; [5]): > 100 µM | TGI (Hs-578T; read-out: Log TGI (converted)): > 100 µM | GI50 (BT-549): 36.3 µM | LC50 (BT-549): > 100 µM | TGI (BT-549; read-out: Log TGI (converted)): 100 µM | GI50 (T47D): 18.6 µM | CC50 (T47D; [5]): > 100 µM | TGI (T47D; read-out: Log TGI (converted)): > 97.7 µM | MIC (Pseudomonas aeruginosa): > 25 µg/mL | MIC [2]: 21 µg/mL (≈ 46.1 µM) | MIC (Vibrio): 20 µg/mL (≈ 43.9 µM) | GI50 (786-0): 22.9 µM | LC50 (lethal concentration, 50%) (786-0): > 100 µM | TGI (786-0; read-out: Log TGI (converted)): 53.7 µM | LC50 (CCRF-CEM): > 100 µM | TGI (CCRF-CEM; read-out: Log TGI (converted)): > 100 µM | GI50 (CCRF-CEM; read-out: pGI50 (converted)): 20.9 µM | GI50 [3]: 25.1 µM | LC50 [3]: > 100 µM | TGI ([3]; read-out: Log TGI (converted)): 61.7 µM | GI50 (MOLT-4): 22.9 µM | LC50 (MOLT-4): > 100 µM | TGI (MOLT-4; read-out: Log TGI (converted)): > 100 µM | GI50 (HOP-62): 30.9 µM | CC50 (HOP-62; [5]): > 100 µM | TGI (HOP-62; read-out: Log TGI (converted)): 85.1 µM | GI50 (HOP-92): 15.5 µM | CC50 (HOP-92; [5]): 85.1 µM | TGI (HOP-92; read-out: Log TGI (converted)): 36.3 µM | GI50 (NCI-H226): 29.5 µM | CC50 (NCI-H226; [5]): > 100 µM | TGI (NCI-H226; read-out: Log TGI (converted)): 97.7 µM | GI50 [4]: 30.9 µM | CC50 [4, 5]: > 100 µM | TGI ([4]; read-out: Log TGI (converted)): > 100 µM | GI50 (NCI-H460): 31.6 µM | LC50 (NCI-H460): > 100 µM | TGI (NCI-H460; read-out: Log TGI (converted)): > 100 µM | GI50 (HCC 2998): 30.2 µM | LC50 (HCC 2998): > 100 µM | TGI (HCC 2998; read-out: Log TGI (converted)): > 100 µM | GI50 (HCT-116): 30.2 µM | LC50 (HCT-116): > 100 µM | TGI (HCT-116; read-out: Log TGI (converted)): > 100 µM | GI50 (HT-29): 21.9 µM | LC50 (HT-29): > 100 µM | TGI (HT-29; read-out: Log TGI (converted)): 57.5 µM | GI50 (KM12): 22.9 µM | CC50 (KM12; [5]): > 100 µM | TGI (KM12; read-out: Log TGI (converted)): 49 µM | GI50 (SF-295): 37.2 µM | CC50 (SF-295; [5]): > 100 µM | TGI (SF-295; read-out: Log TGI (converted)): > 100 µM | GI50 (SF-539): 26.3 µM | LC50 (SF-539): > 100 µM | TGI (SF-539; read-out: Log TGI (converted)): 74.1 µM | GI50 (SNB-19): 29.5 µM | CC50 (SNB-19; [5]): > 100 µM | TGI (SNB-19; read-out: Log TGI (converted)): > 100 µM | GI50 (U-251): 28.8 µM | LC50 (U-251): > 100 µM | TGI (U-251; read-out: Log TGI (converted)): > 100 µM
